# Data published in ChEMBL document CHEMBL1151959, “Identification and biological evaluation of a series of 1H-benzo[de]isoquinoline-1,3(2H)-diones as hepatitis C virus NS5B polymerase inhibitors” (J Med Chem, 2009).
# Active and inactive are the calls of the source. No cut-off for these calls is given here.
# Key:
# [1] = Inhibition of HCV2b.2 NS5B Cdelta21 RNA dependent RNA polymerase; design: species or system Hepacivirus hominis, 2b.2
# In short: (§1)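 Truncated ΔC21 NS5B RdRp from the HCV genotype 1b BK strain or the genotype 2b 2b.2 strain. Values are the mean of two or more experiments, with SD within 30% of the mean.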
# [2] = Cytotoxicity against human HuH7 cells by MTT assay; type: cell-based; conditions: Huh-7 cells
# [3] = Inhibition of HCV1b BK NS5B Cdelta21 RNA dependent RNA polymerase; design: species or system Hepatitis C virus (isolate BK); in short: as §1
# Hepatitis C virus [4] = experiment: Antiviral activity against HCV1b Con1 infected in human Huh7 clone HBI10A cells expressing HEPREP 1b replicon by cell-ELISA assay; type: functional, organism-based, Hepacivirus hominis; conditions: isolate Con1, Huh-7
# [5] = Inhibition of Bovine viral diarrhea virus 1 RNA-dependent RNA polymerase
# [6] = Inhibition of HCV3a.7 NS5B Cdelta21 RNA dependent RNA polymerase; design: species or system Hepacivirus hominis, 3a.7
# Hepatitis C virus [7] = experiment: Antiviral activity against HCV H77-1a infected in human Huh7 cells by replicon cell-ELISA assay; conditions: genotype 1a H77, Huh-7
# [8] = AUC in rat at 3 mg/kg, po; type: ADME, organism-based; design: dose 3 mg/kg, route oral; conditions: plasma
# In short: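 Single oral dose of 3 mg/kg given to rats. Compound concentrations were measured in plasma, and AUC was taken from the plasma exposure after oral dosing. The same rat study also included an iv administration arm.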
# [9] = tested on: Hepatitis C virus (isolate BK); experiment: Inhibition of HCV1b BK NS5B Cdelta21 RNA dependent RNA polymerase in pre-elongation phase assessed as residual enzyme activity at 1 uM preincubated for 120 mins with polyA oligoU18 RNA in room temperature
# In short: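 Preincubation time course: ΔC21-1b enzyme and polyA/oligoU18 RNA preincubated 0 to 120 min before adding compound at 1 μM. Residual polymerase activity measured.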
# [10] = Cmax in rat at 3 mg/kg, po after 0.7 hrs; type: ADME, organism-based; design: dose 3 mg/kg, route oral; conditions: in vivo
# Hepatitis C virus [11] = experiment: Antiviral activity against HCV 2b.2 infected in human Huh7 cells by replicon cell-ELISA assay; conditions: 2b.2, Huh-7
# [12] = Solubility of the compound; type: physicochemical
# [13] = tested on: Hepatitis C virus (isolate BK); experiment: Inhibition of HCV1b BK NS5B Cdelta21 RNA dependent RNA polymerase in pre-elongation phase assessed as residual activity at 1 uM to 0.1 nM preincubated for 5 mins with polyA oligoU18 RNA in room temperature in presence of heparin
# In short: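 Single-cycle conditions: ΔC21-1b enzyme and polyA/oligoU18 RNA preincubated 5 min, then compound added from 0.1 nM to 1 μM. Elongation started with 3H-UTP plus heparin (50 ng/μL) to trap free enzyme. Residual polymerase activity measured.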
# [14] = Inhibition of HCV2a.4 NS5B Cdelta21 RNA dependent RNA polymerase; design: species or system Hepacivirus hominis, 2a.4
# [15] = Clearance in rat at 3 mg/kg, iv; type: ADME, organism-based; design: dose 3 mg/kg, route intravenous; conditions: in vivo
# [16] = Oral bioavailability in rat at 3 mg/kg; type: ADME, organism-based; conditions: in vivo
# Genome polyprotein = Genome polyprotein (GB virus-B, UniProt Q69422); experiment: Inhibition of Hepatitis GB virus B NS5B RNA dependent RNA polymerase
# [17] = Inhibition of HIV reverse transcriptase; design: species or system Human immunodeficiency virus
# [18] = Inhibition of DNA polymerase 1 Klenow fragment
# Hepatitis C virus [19] = experiment: Antiviral activity against HCV1b BK infected in human H2B2 cells expressing HEPREP 2b replicon by cell-ELISA assay
# [20] = Volume of distribution at steady state in rat at 3 mg/kg, iv; type: ADME, organism-based; design: dose 3 mg/kg, route intravenous; conditions: in vivo, read-out: Vdss
# Hepatitis C virus [21] = experiment: Antiviral activity against HCV1b Con1 infected in human Huh7 cells by replicon cell-ELISA assay; conditions: isolate Con1, Huh-7
# [22] = Inhibition of HCV6a NS5B Cdelta21 RNA dependent RNA polymerase; design: species or system Hepatitis C virus subtype 6a
# In short: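 Purified ΔC21-truncated NS5B RNA-dependent RNA polymerase from HCV genotype 6a, run alongside enzymes from the other major genotypes. Each value is the mean of two or more separate experiments, with SD within ±30% of the mean.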
# [23] = Inhibition of HCV1a RB5 NS5B Cdelta21 RNA dependent RNA polymerase; design: species or system Hepatitis C virus subtype 1a
# Hepatitis C virus [24] = experiment: Antiviral activity against HCV1b BK infected in human Huh7 cells by replicon cell-ELISA assay; conditions: Huh-7
# [25] = tested on: Hepatitis C virus (isolate BK); experiment: Inhibition of HCV1b BK NS5B Cdelta21 RNA dependent RNA polymerase in pre-elongation phase assessed as residual enzyme activity at 6.4 uM to 3 nM preincubated for 15 mins with polyA oligoU18 RNA in room temperature
# In short: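 ΔC21-1b polymerase (20 nM) with polyA/oligoU18 RNA, preincubated 15 min at room temperature before compound addition or not preincubated. Compound titrated 3 nM to 6.4 μM. Residual activity measured.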
# [26] = Elimination half life in rat at 3 mg/kg, iv; type: ADME, organism-based; design: dose 3 mg/kg, route intravenous; conditions: in vivo
# [27] = Lipophilicity, log D of the compound; type: physicochemical; conditions: octanol/water
# [28] = Inhibition of HCV4a NS5B Cdelta21 RNA dependent RNA polymerase; design: species or system Hepatitis C virus subtype 4a
# [29] = biological target: RNA-directed RNA polymerase (Hepacivirus hominis, UniProt O39930, P495A); experiment: Inhibition of HCV1b BK NS5B Cdelta21 RNA dependent RNA polymerase Thumb site 1 P495A mutant; design: species or system Hepatitis C virus (isolate BK)
# [30] = Inhibition of HCV1b BK NS5B Cdelta21 RNA dependent RNA polymerase Thumb site 2 R501E mutant; design: species or system Hepatitis C virus (isolate BK)
# [31] = biological target: RNA-directed RNA polymerase (Hepacivirus hominis, UniProt O39930, M414T); experiment: Inhibition of HCV1b BK NS5B Cdelta21 RNA dependent RNA polymerase Palm site 1 and 2 M414T mutant; design: species or system Hepatitis C virus (isolate BK)
# [32] = biological target: RNA-directed RNA polymerase (Hepacivirus hominis, UniProt O39930, M423K); experiment: Inhibition of HCV1b BK NS5B Cdelta21 RNA dependent RNA polymerase Thumb site 2 M423K mutant; design: species or system Hepatitis C virus (isolate BK)
smiles,measurement,setting,value
O=C1c2cccc3c(NC4CCCCC4)ccc(c23)C(=O)N1c1cccc(Br)c1,IC50,[1],120 nM
same,CC50,[2],> 50000 nM
same,IC50,[3],66 nM
same,EC50,Hepatitis C virus [4],> 50000 nM
O=C1c2cccc3c(NCCO)ccc(c23)C(=O)N1c1ccccc1,IC50,[1],> 50000 nM
same,IC50,[3],1700 nM
O=C1c2cccc3c(NCCO)ccc(c23)C(=O)N1c1cccc(Br)c1,IC50,[5],> 50000 nM
same,IC50,[6],760 nM
same,IC50,[1],180 nM
same,EC50,Hepatitis C virus [7],4700 nM
same,CC50,[2],76000 nM
same,AUC,[8],9.7 µM·h
same,Activity,[9],inactive
same,Cmax,[10],4 µM
same,EC50,Hepatitis C virus [11],11100 nM
same,solubility,[12],0.44 µg/mL
same,Activity,[13],Active
same,IC50,[14],770 nM
same,clearance,[15],12 mL/min/kg
same,bioavailability,[16],83%
same,IC50,Genome polyprotein,> 50000 nM
same,IC50,[17],> 50000 nM
same,IC50,[18],> 50000 nM
same,EC50,Hepatitis C virus [19],11000 nM
same,Vd,[20],1.1 L/kg
same,EC50,Hepatitis C virus [21],6400 nM
same,IC50,[22],490 nM
same,IC50,[23],64 nM
same,EC50,Hepatitis C virus [24],4600 nM
same,Activity,[25],inactive
same,half-life,[26],42 min
same,logD,[27],3.45
same,IC50,[28],540 nM
OCCNc1ccc2c3c(cccc13)CN(c1cccc(Br)c1)C2,IC50,[1],> 50000 nM
same,IC50,[3],> 50000 nM
CC(C)N(c1cc(-c2ccccc2)sc1C(=O)O)C(=O)[C@H]1CC[C@H](C)CC1,IC50,[1],> 10000 nM
same,CC50,[2],> 50000 nM
same,IC50,[3],9 nM
same,IC50,[29],40 nM
same,IC50,[30],100 nM
same,IC50,[31],16 nM
same,EC50,Hepatitis C virus [4],1400 nM
same,IC50,[32],> 500 nM
O=C1c2cccc3c(NC4CCNCC4)ccc(c23)C(=O)N1c1cccc(Br)c1,IC50,[1],120 nM
same,CC50,[2],3500 nM
same,IC50,[3],30 nM
same,EC50,Hepatitis C virus [4],1900 nM
CC(C)CNc1ccc2c3c(cccc13)C(=O)N(c1cccc(Br)c1)C2=O,IC50,[1],90 nM
same,CC50,[2],> 50000 nM
same,IC50,[3],130 nM
same,EC50,Hepatitis C virus [4],11000 nM
Nc1ccc2c3c(cccc13)C(=O)N(c1cccc(Br)c1)C2=O,IC50,[1],300 nM
same,IC50,[3],190 nM
O=C1c2cccc3c(N[C@H]4CC[C@@H](C(=O)O)CC4)ccc(c23)C(=O)N1c1cccc(Br)c1,IC50,[1],110 nM
same,CC50,[2],> 50000 nM
same,IC50,[3],42 nM
same,EC50,Hepatitis C virus [4],3800 nM
O=C1c2ccc(NCCO)c3cccc(c23)CN1c1cccc(Br)c1,IC50,[1],3500 nM
same,IC50,[3],850 nM
CCNc1ccc2c3c(cccc13)C(=O)N(c1cccc(Br)c1)C2=O,IC50,[1],185 nM
same,IC50,[3],29 nM
CNCCNc1ccc2c3c(cccc13)C(=O)N(c1cccc(Br)c1)C2=O,IC50,[1],400 nM
same,CC50,[2],1500 nM
same,IC50,[3],130 nM
same,EC50,Hepatitis C virus [4],2000 nM
O=C1c2cccc3c(NC4CCN(Cc5ccccc5)CC4)ccc(c23)C(=O)N1c1cccc(Br)c1,IC50,[1],43 nM
same,CC50,[2],5200 nM
same,IC50,[3],< 14 nM
same,EC50,Hepatitis C virus [4],2200 nM
NS(=O)(=O)c1cccc(N2C(=O)c3cccc4c(NCCO)ccc(c34)C2=O)c1,IC50,[1],> 50000 nM
same,CC50,[2],> 50000 nM
same,IC50,[3],1600 nM
same,EC50,Hepatitis C virus [4],> 50000 nM
CN(CCO)c1ccc2c3c(cccc13)C(=O)N(c1cccc(Br)c1)C2=O,IC50,[1],1800 nM
same,IC50,[3],500 nM
O=C1c2cccc3cccc(c23)C(=O)N1c1cccc(Br)c1,IC50,[1],> 50000 nM
same,IC50,[3],> 50000 nM
COCCNc1ccc2c3c(cccc13)C(=O)N(c1cccc(Br)c1)C2=O,IC50,[1],124 nM
same,IC50,[3],24 nM
